Assay results: ChEMBL document CHEMBL1275391, “Design, synthesis, and preclinical evaluation of new 5,6- (or 6,7-) disubstituted-2-(fluorophenyl)quinolin-4-one derivatives as potent antitumor agents” (J Med Chem, 2010)

How the values were obtained:
SF-268 = experiment: Growth inhibition of human SF268 cells; type: functional
UACC-62 = experiment: Growth inhibition of human UACC62 cells; type: functional
[1] = Cytotoxicity against human Hep3B cells after 48 hrs by MTT assay; type: functional, cell-based, Hep 3B2
Procedure, shortened: (§1)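 Cells exposed to a range of compound concentrations for 48 h, washed once with PBS, then incubated with MTT for 2 h. Formazan dissolved in DMSO and absorbance read at 570 nm. IC50 taken as the concentration giving 50% inhibition of proliferation.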

HL-60(TB) = experiment: Growth inhibition of human HL-60(TB) cells; type: functional
DU-145 = experiment: Growth inhibition of human DU145 cells; type: functional
OVCAR-3 = experiment: Growth inhibition of human OVCAR-3 cells; type: functional
SK-OV-3 = experiment: Growth inhibition of human SKOV3 cells; type: functional
SF-539 = experiment: Growth inhibition of human SF539 cells; type: functional
MDA-MB-231 = experiment: Growth inhibition of human MDA-MB-231 cells; type: functional
HT-29 = experiment: Growth inhibition of human HT-29 cells; type: functional
MCF7 = experiment: Growth inhibition of human MCF7 cells; type: functional
NCI-H522 = experiment: Growth inhibition of human NCI-H522 cells; type: functional
CAKI-1 = experiment: Growth inhibition of human Caki1 cells; type: functional
SR = experiment: Growth inhibition of human SR cells; type: functional
HCT-116 = experiment: Growth inhibition of human HCT116 cells; type: functional
KM12 = experiment: Growth inhibition of human KM12 cells; type: functional
UACC-257 = experiment: Growth inhibition of human UACC257 cells; type: functional
T47D = experiment: Growth inhibition of human T47D cells; type: functional
HL-60 = experiment: Cytotoxicity against human HL60 cells after 48 hrs by MTT assay; type: functional, cell-based; details: HL-60, 48 h; procedure, shortened: as §1
[2] = biological target: Phosphodiesterase 4 (Homo sapiens) (UniProt P27815+Q08499+Q07343+Q08493); experiment: Inhibition of human PDE4 at 10 uM; type: protein assay
K562 = experiment: Growth inhibition of human K562 cells; type: functional
SF-295 = experiment: Growth inhibition of human SF295 cells; type: functional
OVCAR-8 = experiment: Growth inhibition of human OVCAR8 cells; type: functional
SK-MEL-2 = experiment: Growth inhibition of human SK-MEL-2 cells; type: functional
Malme-3M = experiment: Growth inhibition of human MALME-3M cells; type: functional
CYP1A2 = CYP1A2 (Homo sapiens, UniProt P05177); experiment: Inhibition of human CYP1A2 at 10 uM; type: ADME
COLO 205 = experiment: Growth inhibition of human COLO205 cells; type: functional
[3] = read-out: pLC50 (the source's name) (converted)

Chain of CYP1A2 (P05177 whole entry): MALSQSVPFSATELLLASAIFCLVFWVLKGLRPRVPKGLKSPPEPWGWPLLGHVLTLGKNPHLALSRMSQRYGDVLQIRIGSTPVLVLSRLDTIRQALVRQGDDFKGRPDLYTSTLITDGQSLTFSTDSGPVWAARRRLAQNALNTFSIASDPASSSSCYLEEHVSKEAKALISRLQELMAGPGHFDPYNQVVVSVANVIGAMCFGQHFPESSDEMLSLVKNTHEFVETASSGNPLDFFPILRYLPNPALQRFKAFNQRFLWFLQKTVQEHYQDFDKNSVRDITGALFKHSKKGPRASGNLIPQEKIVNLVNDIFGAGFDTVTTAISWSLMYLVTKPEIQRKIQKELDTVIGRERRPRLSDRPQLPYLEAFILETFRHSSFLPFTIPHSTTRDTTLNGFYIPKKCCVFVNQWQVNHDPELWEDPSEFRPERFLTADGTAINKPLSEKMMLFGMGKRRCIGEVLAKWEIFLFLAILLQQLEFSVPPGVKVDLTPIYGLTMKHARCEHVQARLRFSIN

`COc1ccc2[nH]c(-c3cccc(F)c3)cc(=O)c2c1O` gave a GI50 (SF-268) of 61.7 nM, a CC50 (SF-268; [3]) of 89100 nM and a TGI (SF-268; read-out: pTGI (converted)) of 15500 nM. The GI50 (UACC-62) was 30.9 nM, the CC50 (UACC-62; [3]) was 93300 nM and the TGI (UACC-62; read-out: pTGI (converted)) was 20000 nM. For the same compound, the IC50 [1] was 70 nM, the GI50 (HL-60(TB)) was 22.4 nM and the CC50 (HL-60(TB); [3]) was > 100000 nM. It also gave a TGI (HL-60(TB); read-out: pTGI (converted)) of 63.1 nM, a GI50 (DU-145) of 20.9 nM and a CC50 (DU-145; [3]) of 33900 nM. It also gave a TGI (DU-145; read-out: pTGI (converted)) of 52.5 nM, a GI50 (OVCAR-3) of 19.1 nM and a CC50 (OVCAR-3; [3]) of 30200 nM. The TGI (OVCAR-3; read-out: pTGI (converted)) was 40.7 nM, the GI50 (SK-OV-3) was 35.5 nM and the CC50 (SK-OV-3; [3]) was 37200 nM. The TGI (SK-OV-3; read-out: pTGI (converted)) was 10700 nM, the GI50 (SF-539) was 26.3 nM and the CC50 (SF-539; [3]) was 18600 nM. For the same compound, the TGI (SF-539; read-out: pTGI (converted)) was 97.7 nM, the GI50 (MDA-MB-231) was 61.7 nM and the CC50 (MDA-MB-231; [3]) was > 100000 nM. The TGI (MDA-MB-231; read-out: pTGI (converted)) was 22900 nM, the GI50 (HT-29) was 28.8 nM and the CC50 (HT-29; [3]) was 15500 nM. For the same compound, the TGI (HT-29; read-out: pTGI (converted)) was 75.9 nM, the GI50 (MCF7) was 30.2 nM and the CC50 (MCF7; [3]) was > 100000 nM. The TGI (MCF7; read-out: pTGI) was > 100000 nM, the GI50 (NCI-H522) was 14.4 nM and the CC50 (NCI-H522; [3]) was 97.7 nM. For the same compound, the TGI (NCI-H522; read-out: pTGI (converted)) was 38 nM, the GI50 (CAKI-1) was 46.8 nM and the CC50 (CAKI-1; [3]) was > 100000 nM. The TGI (CAKI-1; read-out: pTGI (converted)) was 22900 nM, the GI50 (SR) was 12 nM and the CC50 (SR; [3]) was > 100000 nM. It also gave a TGI (SR; read-out: pTGI (converted)) of 67.6 nM, a GI50 (HCT-116) of 33.1 nM and a CC50 (HCT-116; [3]) of 29500 nM. For the same compound, the TGI (HCT-116; read-out: pTGI (converted)) was 1780 nM, the GI50 (KM12) was 27.5 nM and the CC50 (KM12; [3]) was 5500 nM. For the same compound, the TGI (KM12; read-out: pTGI (converted)) was 151 nM, the GI50 (UACC-257) was 33.9 nM and the CC50 (UACC-257; [3]) was > 100000 nM. For the same compound, the TGI (UACC-257; read-out: pTGI) was > 100000 nM, the GI50 (T47D) was 28.2 nM and the CC50 (T47D; [3]) was 87100 nM. The IC50 (HL-60) was 30 nM, the inhibition [2] was 55% and the GI50 (K562) was 24 nM. The CC50 (K562; [3]) was > 100000 nM, the TGI (K562; read-out: pTGI (converted)) was 204 nM and the GI50 (SF-295) was 25.7 nM. The CC50 (SF-295; [3]) was 53700 nM, the TGI (SF-295; read-out: pTGI (converted)) was 10500 nM and the GI50 (OVCAR-8) was 56.2 nM. The CC50 (OVCAR-8; [3]) was 81300 nM, the TGI (OVCAR-8; read-out: pTGI (converted)) was 16200 nM and the GI50 (SK-MEL-2) was 72.4 nM. The CC50 (SK-MEL-2; [3]) was 77600 nM, the TGI (SK-MEL-2; read-out: pTGI (converted)) was 15800 nM and the CC50 (Malme-3M; [3]) was > 100000 nM. It also gave a TGI (Malme-3M; read-out: pTGI (converted)) of 52500 nM, an inhibition at 10 µM (CYP1A2) of 85% and a GI50 (COLO 205) of 25.1 nM. The CC50 (COLO 205; [3]) was 832 nM and the TGI (COLO 205; read-out: pTGI (converted)) was 66.1 nM.
